# Experimental data as given in ChEMBL document CHEMBL1125720, “Long-acting dihydropyridine calcium antagonists. 6. Structure-activity relationships around 4-(2,3-dichlorophenyl)-3-(ethoxycarbonyl)-2-[(2-hydroxyethoxy)methyl]-5 -(methoxycarbonyl)-6-methyl-1,4-dihydropyridine” (J Med Chem, 1991).
# Tests used:
# Cavia porcellus = species on record: Cavia porcellus; test: Evaluated for the negative ionotropy logarithm of the molar concentration required to depress contraction in the Langendorff-perfused guinea pig heart by 25%; format: functional
# Procedure, shortened: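 Negative inotropy measured in vitro in a Langendorff-perfused guinea pig heart. Read-out is the molar concentration that depresses contraction by 25%, reported as pIC25.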
# Rattus norvegicus = species on record: Rattus norvegicus; test: Evaluated for the negative logarithm of the molar concentration required to block [Ca2+] induced contraction of K+ depolarized rat aorta by 50%.; format: functional
# Procedure, shortened: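 Rat aorta depolarized with potassium, then contracted by adding calcium. Read-out is the molar concentration that inhibits the calcium-induced contraction by 50%, reported as pIC50.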
# [1] = Selectivity index calculated as the ratio of Calcium pIC50 to that of negative inotropy IC25; format: functional
# [2] = Compound was evaluated for the volume of distribution to investigate its pharmacokinetic profile in dogs after intravenous administration.; format: ADME, organism-based, Canis lupus familiaris; conditions: dog, in vivo, read-out: Volume of distribution
# [3] = Compound was evaluated for the plasma clearance to investigate its pharmacokinetic profile in dogs after intravenous administration.; format: ADME, organism-based, Canis lupus familiaris; conditions: dog
# [4] = Compound was evaluated for the plasma half-life to investigate its pharmacokinetic profile in dogs after intravenous administration.; format: ADME, organism-based, Canis lupus familiaris; conditions: dog
SMILES,pIC25 (Cavia porcellus),IC50 (Rattus norvegicus),Selectivity index [1],Vd [2],clearance [3],half-life [4]
CCO/C(O)=C1\C(COCC(C)(O)Cn2ccnc2)=NC(C)=C(C(=O)OC)C1c1cccc(Cl)c1Cl (configuration not stated),7.2,39.8 nM,1.6,,,
CCCOCC1=C(C(=O)OCC)C(c2cccc(Cl)c2Cl)/C(=C(\O)OC)C(C)=N1 (configuration not stated),6.2,31.6 nM,20,,,
CCO/C(O)=C1\C(COCC(C)(C)O)=NC(C)=C(C(=O)OC)C1c1cccc(Cl)c1Cl (configuration not stated),7.2,6.31 nM,10,,,
CCO/C(O)=C1\C(COCC(C)(O)Cn2cncn2)=NC(C)=C(C(=O)OC)C1c1cccc(Cl)c1Cl (configuration not stated),7.2,20 nM,3,,,
CCO/C(O)=C1\C(COCC(C)(O)CNc2ncccn2)=NC(C)=C(C(=O)OC)C1c1cccc(Cl)c1Cl (configuration not stated),7.1,39.8 nM,2,,,
CCO/C(O)=C1\C(COCC(C)(O)CSc2ncccn2)=NC(C)=C(C(=O)OC)C1c1cccc(Cl)c1Cl (configuration not stated),7.4,25.1 nM,1.6,,,
CCO/C(O)=C1\C(COCC(C)O)=NC(C)=C(C(=O)OC)C1c1cccc(Cl)c1Cl (configuration not stated),7.3,15.8 nM,3,,,
CCO/C(O)=C1\C(COCC(C)(O)Cc2ccccn2)=NC(C)=C(C(=O)OC)C1c1cccc(Cl)c1Cl (configuration not stated),7.5,63.1 nM,2,,,
CCO/C(O)=C1\C(COCC(C)(O)CO)=NC(C)=C(C(=O)OC)C1c1cccc(Cl)c1Cl (configuration not stated),7,25.1 nM,4,,,
COC(=O)C1=C(C)NC(C)=C(C(=O)OC)C1c1ccccc1[N+](=O)[O-] [NIFEDIPINE],7.5,,8,,,
CCO/C(O)=C1\C(COCC(C)(O)c2ccco2)=NC(C)=C(C(=O)OC)C1c1cccc(Cl)c1Cl (configuration not stated),6.6,15.8 nM,16,,,
CCO/C(O)=C1\C(COCC(C)(O)CN)=NC(C)=C(C(=O)OC)C1c1cccc(Cl)c1Cl (configuration not stated),6.5,158 nM,2,,,
CCO/C(O)=C1\C(COCC(O)CO)=NC(C)=C(C(=O)OC)C1c1cccc(Cl)c1Cl (configuration not stated),6.9,15.8 nM,8,,,
CCO/C(O)=C1\C(COCCO)=NC(C)=C(C(=O)OC)C1c1cccc(Cl)c1Cl (configuration not stated),7.4,3.98 nM,10,6 L/kg,9.6 mL/min/kg,7.3 h
CCO/C(O)=C1\C(COCCOC)=NC(C)=C(C(=O)OC)C1c1cccc(Cl)c1Cl (configuration not stated),6,31.6 nM,30,,,
